How the values were obtained:
pol Dpo1 = target: T1, pol Dpo1 (Saccharolobus solfataricus, UniProt P26811); assay: TAMRA strand-displacement selectivity assay, B-family pol; format: biochemical, Sulfolobus solfataricus; conditions: 10 μM IAG-10, 25 nM Dpo1
T1 sequence (P26811 1-882): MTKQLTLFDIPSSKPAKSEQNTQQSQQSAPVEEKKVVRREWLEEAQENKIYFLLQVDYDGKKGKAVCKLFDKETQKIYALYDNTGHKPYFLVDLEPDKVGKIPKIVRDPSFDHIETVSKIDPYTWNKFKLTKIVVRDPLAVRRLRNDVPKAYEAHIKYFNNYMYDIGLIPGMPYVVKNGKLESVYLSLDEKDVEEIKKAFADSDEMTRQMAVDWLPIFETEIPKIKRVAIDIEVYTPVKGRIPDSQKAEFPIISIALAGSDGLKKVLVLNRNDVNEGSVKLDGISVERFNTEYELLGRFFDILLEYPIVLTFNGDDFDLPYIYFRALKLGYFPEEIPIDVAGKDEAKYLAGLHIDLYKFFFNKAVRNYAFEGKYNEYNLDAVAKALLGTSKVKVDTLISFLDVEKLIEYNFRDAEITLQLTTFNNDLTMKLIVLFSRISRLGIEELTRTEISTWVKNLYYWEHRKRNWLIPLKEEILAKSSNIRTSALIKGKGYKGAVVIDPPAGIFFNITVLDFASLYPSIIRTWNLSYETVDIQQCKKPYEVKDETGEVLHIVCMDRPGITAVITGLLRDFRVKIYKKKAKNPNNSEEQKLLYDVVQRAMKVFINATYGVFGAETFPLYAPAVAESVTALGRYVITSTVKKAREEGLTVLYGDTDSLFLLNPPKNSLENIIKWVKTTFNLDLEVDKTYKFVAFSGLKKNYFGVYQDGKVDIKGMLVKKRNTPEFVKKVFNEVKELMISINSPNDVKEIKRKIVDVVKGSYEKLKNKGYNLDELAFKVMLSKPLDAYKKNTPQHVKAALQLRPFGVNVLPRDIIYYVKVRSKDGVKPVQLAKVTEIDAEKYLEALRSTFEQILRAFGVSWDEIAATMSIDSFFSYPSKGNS

hpol η = target: T2, hpol η (Homo sapiens, UniProt Q9Y253); assay: Steady-state kinetic analysis of nucleotide insertion; format: biochemical; conditions: increasing IAG-10 concentration
T2 sequence (Q9Y253 1-437): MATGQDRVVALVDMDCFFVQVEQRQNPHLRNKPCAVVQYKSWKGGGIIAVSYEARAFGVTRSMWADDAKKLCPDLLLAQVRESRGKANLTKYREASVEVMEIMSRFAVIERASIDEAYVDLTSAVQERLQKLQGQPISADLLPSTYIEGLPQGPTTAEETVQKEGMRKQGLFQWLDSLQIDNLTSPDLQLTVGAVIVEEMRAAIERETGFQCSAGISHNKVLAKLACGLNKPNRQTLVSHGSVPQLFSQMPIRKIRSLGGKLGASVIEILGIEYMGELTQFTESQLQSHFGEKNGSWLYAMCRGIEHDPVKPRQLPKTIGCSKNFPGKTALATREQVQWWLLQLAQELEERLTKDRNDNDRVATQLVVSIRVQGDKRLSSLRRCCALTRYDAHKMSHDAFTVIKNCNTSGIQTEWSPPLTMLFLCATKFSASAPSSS

[1] = target: T3, hpol η binding to primer-template DNA (Homo sapiens, UniProt Q9Y253); assay: Fluorescence anisotropy DNA binding assay; conditions: inhibitor concentration near the IC50 for pol activity; 2 nM FAM-labeled p/t-DNA
T3 sequence (Q9Y253 1-437): T2 sequence (Q9Y253 1-437)

[2] = system: hpol κ-deficient HAP-1 cells; assay: supF mutagenesis assay; format: cell-based, human; conditions: 1 μM IAG-10, 24 h
How it was run: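 HAP-1 cells at ~80% confluency (IMDM, 10% FBS) lipofected for 24 h with pSP189 supF plasmid (10 μg per 10 cm dish), ±1 μM test compound. Plasmid was unmodified or pretreated with 100 mM MMS (HEPES pH 7.5, RT, 1 h). Recovered plasmid DpnI-digested, electroporated into E. coli MBM7070, plated on ampicillin/IPTG/X-gal. Mutation frequency = white/(blue + white); ≥10 000 colonies per condition; biological triplicate, mean ±SD.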

hpol κ [3] = target: T4, hpol κ (Homo sapiens, UniProt Q9UBT6); assay: Steady-state kinetic analysis of dTTP insertion; format: biochemical; conditions: 0.5 nM hpol κ, 25 nM DNA, varying inhibitor concentration
T4 sequence (Q9UBT6 19-526): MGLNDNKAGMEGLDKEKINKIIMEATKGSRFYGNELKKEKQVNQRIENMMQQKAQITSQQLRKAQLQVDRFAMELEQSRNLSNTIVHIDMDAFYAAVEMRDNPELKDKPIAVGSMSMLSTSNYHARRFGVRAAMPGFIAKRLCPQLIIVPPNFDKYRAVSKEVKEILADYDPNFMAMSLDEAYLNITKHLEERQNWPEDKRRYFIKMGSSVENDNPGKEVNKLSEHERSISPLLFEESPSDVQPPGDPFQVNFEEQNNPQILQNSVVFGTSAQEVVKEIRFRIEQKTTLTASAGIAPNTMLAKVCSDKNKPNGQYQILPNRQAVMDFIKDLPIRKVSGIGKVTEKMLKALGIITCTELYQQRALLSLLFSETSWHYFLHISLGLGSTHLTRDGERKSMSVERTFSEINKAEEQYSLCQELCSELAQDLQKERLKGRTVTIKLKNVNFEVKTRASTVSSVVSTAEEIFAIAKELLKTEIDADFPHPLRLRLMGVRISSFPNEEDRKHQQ

hpol κ [4] = target: T4, hpol κ; assay: TAMRA strand-displacement fluorescence assay of DNA polymerase activity; format: biochemical

With Cl.[H]/N=C(\N)NN=Cc1cn(C(=O)c2cccc3ccccc23)c2ccc(Cl)cc12 [IAG-10, (E)-2-((1-(1-naphthoyl)-5-chloro-1H-indol-3-yl)-methylene)hydrazine-1-carboximidamide hydrochloride] the “polymerase activity in presence of compound” value (pol Dpo1) was “only hpol κ activity was inhibited”, the “effect on Michaelis constant” value (hpol η) was “linear increase” and the effect on kcat (hpol η) was “no measurable change”. For the same compound, the “increase in the Kd,DNA” value [1] was 20–30%, the “mutation frequency, control or MMS-damaged DNA” value [2] was “did not alter the mutation frequency” and the “effect on turnover number (kcat)” value (hpol κ [3]) was “sharp decrease”. The “polymerase activity in presence of compound” value (hpol κ [4]; 10 μM IAG-10, 25 nM hpol κ) was “only hpol κ activity was inhibited”, the “inhibition of enzyme activity in the initial screen” value (hpol κ [4]; 40 μM compound, 1 nM hpol κ, 50 nM DNA, relative to DMSO control) was “greatest inhibitory action” and the IC50 (hpol κ [4]; IC50, 0.1 nM hpol κ, 0.5 nM DNA, 95% CI in parentheses) was 0.72 µM. For the same compound, the IC50 (hpol κ [4]; IC50, 0.2 nM hpol κ, 1 nM DNA, 95% CI in parentheses) was 1.1 µM, the IC50 (hpol κ [4]; IC50, 0.2 nM hpol κ, 2.5 nM DNA, 95% CI in parentheses) was 1.4 µM and the IC50 (hpol κ [4]; IC50, 0.5 nM hpol κ, 10 nM DNA, 95% CI in parentheses) was 8.9 µM. The IC50 (hpol κ [4]; IC50, 1 nM hpol κ, 25 nM DNA, 95% CI in parentheses) was 8.9 µM, the IC50 (hpol κ [4]; IC50, 1 nM hpol κ, 50 nM DNA, 100 μM dTTP, 1 mM MgCl2, 25 °C, mean n = 3) was 7.2 µM and the “specificity for hpol κ over η” value (hpol κ [4]; initial reaction conditions (higher enzyme and DNA)) was ~ 2 fold. The “specificity for hpol κ over η” value (hpol κ [4]; lower concentrations of enzyme and DNA) was ~ 30 fold.
